In ChEMBL document CHEMBL4376826 (J Med Chem, 2020):
Converted amounts (≈) assume the structure as drawn. The source made the active and inactive calls. The calls are words filed in the database; no cut-off is given here.

Assays:
[1] = Effect on microsomal protein concentrations in minipig at 500 mg/kg/day, po for 39 weeks; format: ADME, organism-based, Sus scrofa domesticus; conditions: pig, in vivo, 6552 h
[2] = Intrinsic clearance in human liver microsomes in presence of CYP2D6 inhibitor Quinidine; format: ADME, Microsome; conditions: with Quinidine (CYP2D6 inhibitor), read-out: CLH
[3] = Induction of CYP2B enzymes in male minipig assessed as increase in PROD enzyme activity at 500 mg/kg/day, po for 39 weeks relative to control; format: ADME, organism-based, Sus scrofa domesticus; conditions: pig, in vivo, 6552 h
[4] = Intrinsic clearance in human liver microsomes; format: ADME, Microsome; conditions: read-out: CLH
[5] = Intrinsic clearance in human liver microsomes in presence of CYP2B6 inhibitor Ticlopidine; format: ADME, Microsome; conditions: with Ticlopidine (CYP2B6 inhibitor), read-out: CLH
[6] = target: Cytochrome P450 2C8 (Homo sapiens, UniProt P10632); assay: Drug metabolism assessed as human CYP2C8-mediated metabolism by measuring DHD3 formation; format: ADME; conditions: recombinant enzyme
[7] = Drug metabolism in rat plasma assessed as formation of glucuronide conjugate of dihydrodiol at 2000 mg/kg, po dosed for 28 days; format: ADME, organism-based; conditions: in vivo, 672 h
[8] = Drug metabolism in human liver microsomes assessed as metabolite retention time incubation for 45 mins; format: ADME, Microsome; conditions: 0.75 h
Outline: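 Incubation of substrate in pooled male and female human liver microsomes for 45 min; parent and metabolite resolved by LC-MS, metabolite identified by retention time and [M+H]+ ion.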

[9] = system: Rattus norvegicus; assay: Effect on microsomal protein concentrations in rat at 2000 mg/kg/day, po for 28 days; format: ADME, organism-based; conditions: in vivo, 672 h
Outline: (§1)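 Rats dosed 2000 mg/kg/day by oral gavage for 28 days; liver microsomes prepared, microsomal protein concentration and total P450 content measured.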

[10] = Half life in mouse liver S9 fraction; format: ADME, subcellular
Outline: (§2)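 Metabolic stability of the dihydrodiols measured in vitro with mouse and human liver S9 fractions and with mouse and human hepatocytes; half-life from substrate depletion.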

[11] = target: CYP2B6 (Homo sapiens, UniProt P20813); assay: Drug metabolism assessed as human CYP2B6-mediated metabolism by measuring half life; format: ADME; conditions: human CYP2B6 enzyme
[12] = Induction of CYP2E1 enzymes in minipig assessed as increase in 11-hydroxylase activity at 500 mg/kg/day, po for 39 weeks relative to control; format: ADME, organism-based, Sus scrofa domesticus; conditions: pig, in vivo, 6552 h
[13] = target: T1, Cytochrome P450 1A2 (Homo sapiens, UniProt P05177); assay: Drug metabolism assessed as human CYP1A2-mediated metabolism by measuring DHD1 formation; format: ADME; conditions: recombinant enzyme
T1 sequence (P05177 whole entry): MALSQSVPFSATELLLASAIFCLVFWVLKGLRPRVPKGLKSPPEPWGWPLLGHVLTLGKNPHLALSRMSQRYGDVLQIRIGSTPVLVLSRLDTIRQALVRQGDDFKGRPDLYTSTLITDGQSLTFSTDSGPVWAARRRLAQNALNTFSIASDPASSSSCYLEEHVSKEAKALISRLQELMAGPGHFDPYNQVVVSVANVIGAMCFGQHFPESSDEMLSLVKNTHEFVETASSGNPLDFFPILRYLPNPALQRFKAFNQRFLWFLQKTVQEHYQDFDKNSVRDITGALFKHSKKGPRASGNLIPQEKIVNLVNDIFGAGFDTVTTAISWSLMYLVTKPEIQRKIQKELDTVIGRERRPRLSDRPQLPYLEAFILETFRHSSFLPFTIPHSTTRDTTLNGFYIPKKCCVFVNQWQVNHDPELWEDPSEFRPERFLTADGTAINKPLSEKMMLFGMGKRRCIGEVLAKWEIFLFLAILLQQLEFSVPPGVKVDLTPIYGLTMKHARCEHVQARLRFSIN

[14] = target: T1, Cytochrome P450 1A2; assay: Drug metabolism assessed as human CYP1A2-mediated metabolism by measuring DHD3 formation; format: ADME; conditions: recombinant enzyme
[15] = target: CYP2D6 (Homo sapiens, UniProt P10635); assay: Drug metabolism assessed as human CYP2D6-mediated metabolism by measuring half life; format: ADME; conditions: human CYP2D6 enzyme
[16] = Drug metabolism in rat plasma assessed as formation of O-glucuronide conjugate of aromatized diol at 2000 mg/kg, po dosed for 28 days; format: ADME, organism-based; conditions: in vivo, 672 h
[17] = Induction of CYP4A enzymes in minipig assessed as increase in 12-hydroxylase activity at 500 mg/kg/day, po for 39 weeks relative to control; format: ADME, organism-based, Sus scrofa domesticus; conditions: pig, in vivo, 6552 h
[18] = Half life in human liver S9 fraction; format: ADME, subcellular; outline: as §2
[19] = Intrinsic clearance in human liver microsomes in presence of CYP1A inhibitor alpha-naphthoflavone; format: ADME, Microsome; conditions: with alpha-naphthoflavone (CYP1A inhibitor), read-out: CLH
[20] = target: T1, Cytochrome P450 1A2; assay: Inhibition of CYP1A2 in human liver microsomes; format: ADME
[21] = target: T2, Cytochrome P450 2B6 (Homo sapiens, UniProt P20813); assay: Drug metabolism assessed as human CYP2B6-mediated metabolism by measuring DHD3 formation; format: ADME; conditions: recombinant enzyme
[22] = Effect on total cytochrome P450 content in minipig at 500 mg/kg/day, po for 39 weeks; format: ADME, organism-based, Sus scrofa domesticus; conditions: pig, in vivo, 6552 h
[23] = target: CYP1A1 (Homo sapiens, UniProt P04798); assay: Drug metabolism assessed as human CYP1A1-mediated metabolism by measuring half life; format: ADME; conditions: human CYP1A1 enzyme
[24] = Intrinsic clearance in mouse liver S9 fraction; format: ADME, subcellular; conditions: read-out: CLH
[25] = target: CYP3A4 (Homo sapiens, UniProt P08684); assay: Drug metabolism assessed as human CYP3A4-mediated metabolism by measuring half life; format: ADME; conditions: human CYP3A4 enzyme
[26] = target: CYP2C8 (Homo sapiens, UniProt P10632); assay: Drug metabolism assessed as human CYP2C8-mediated metabolism by measuring half life; format: ADME; conditions: human CYP2C8 enzyme
[27] = Drug metabolism in beta-naphthoflavone/phenobarbital-induced rat liver S9 fraction assessed as compound-D2 formation at 100 ug/ml in presence of NADPH measured after 4 hrs by UV-Vis spectroscopy; format: ADME, subcellular; conditions: s9, 4 h
[28] = Drug level in rat plasma at 2000 mg/kg, po measured after 24 hrs; format: ADME, organism-based; conditions: in vivo
[29] = Intrinsic clearance in human liver S9 fraction; format: ADME, subcellular; conditions: read-out: CLH
[30] = Kinetic aqueous solubility of the compound; format: physicochemical; conditions: buffer; read-out: Kinetic_solubility
[31] = target: Cytochrome P450 2C19 (Homo sapiens, UniProt P33261); assay: Drug metabolism assessed as human CYP2C19-mediated metabolism by measuring DHD3 formation; format: ADME; conditions: recombinant enzyme
[32] = target: Cytochrome P450 1A1 (Homo sapiens, UniProt P04798); assay: Drug metabolism assessed as human CYP1A1-mediated metabolism by measuring DHD3 formation; format: ADME; conditions: recombinant enzyme
[33] = species: Homo sapiens; assay: Substrate activity at MDR4 (unknown origin)
[34] = target: T2, Cytochrome P450 2B6; assay: Drug metabolism assessed as human CYP2B6-mediated metabolism by measuring DHD1 formation; format: ADME; conditions: recombinant enzyme
[35] = system: Rattus norvegicus; assay: Effect on total cytochrome P450 content in rat at 2000 mg/kg/day, po for 28 days; format: ADME, organism-based; conditions: in vivo, 672 h; outline: as §1
[36] = target: CYP1A2 (Homo sapiens, UniProt P05177); assay: Drug metabolism assessed as human CYP1A2-mediated metabolism by measuring half life; format: ADME; conditions: human CYP1A2 enzyme
[37] = Protein binding in mouse plasma assessed as bound fraction; format: ADME, cell-free; conditions: read-out: PPB (converted)
Outline: (§3)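 Binding measured in 100% plasma; reported as fraction bound.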

[38] = target: CYP2C9 (Homo sapiens, UniProt P11712); assay: Drug metabolism assessed as human CYP2C9-mediated metabolism by measuring half life; format: ADME; conditions: human CYP2C9 enzyme
[39] = target: Cytochrome P450 2C9 (Homo sapiens, UniProt P11712); assay: Drug metabolism assessed as human CYP2C9-mediated metabolism by measuring DHD3 formation; format: ADME; conditions: recombinant enzyme
[40] = Permeability at pH 7.4 by PAMPA; format: ADME; conditions: read-out: permeability
[41] = Protein binding in human plasma assessed as bound fraction; format: ADME, cell-free; conditions: read-out: PPB (converted); outline: as §3
[42] = target: Cytochrome P450 3A4 (Homo sapiens, UniProt P08684); assay: Drug metabolism assessed as human CYP3A4-mediated metabolism by measuring DHD3 formation; format: ADME; conditions: recombinant enzyme
[43] = target: T3, Cytochrome P450 2D6 (Homo sapiens, UniProt P10635); assay: Drug metabolism assessed as human CYP2D6-mediated metabolism by measuring DHD1 formation; format: ADME; conditions: recombinant enzyme
[44] = target: T3, Cytochrome P450 2D6; assay: Drug metabolism assessed as human CYP2D6-mediated metabolism by measuring DHD3 formation; format: ADME; conditions: recombinant enzyme
[45] = Induction of CYP3A enzymes in minipig assessed as increase in testosterone hydroxylase activity at 500 mg/kg/day, po for 39 weeks relative to control; format: ADME, organism-based, Sus scrofa domesticus; conditions: pig, in vivo, 6552 h
[46] = system: UDP-glucuronosyltransferases (UGTs); assay: Drug metabolism assessed as human UGT-mediated metabolism by measuring half life for DHD3 formation; format: ADME, protein assay
[47] = target: CYP2C19 (Homo sapiens, UniProt P33261); assay: Drug metabolism assessed as human CYP2C19-mediated metabolism by measuring half life; format: ADME; conditions: human CYP2C19 enzyme
[48] = Induction of CYP1A1/2 enzymes in male minipig assessed as increase in EROD enzyme activity at 500 mg/kg/day, po for 39 weeks relative to control; format: ADME, organism-based, Sus scrofa domesticus; conditions: pig, in vivo, 6552 h
[49] = Drug metabolism in beta-naphthoflavone/phenobarbital-induced rat liver S9 fraction assessed as compound-D1 formation at 100 ug/ml in presence of NADPH measured after 4 hrs by UV-Vis spectroscopy; format: ADME, subcellular; conditions: s9, 4 h

T3 sequence (P10635 whole entry): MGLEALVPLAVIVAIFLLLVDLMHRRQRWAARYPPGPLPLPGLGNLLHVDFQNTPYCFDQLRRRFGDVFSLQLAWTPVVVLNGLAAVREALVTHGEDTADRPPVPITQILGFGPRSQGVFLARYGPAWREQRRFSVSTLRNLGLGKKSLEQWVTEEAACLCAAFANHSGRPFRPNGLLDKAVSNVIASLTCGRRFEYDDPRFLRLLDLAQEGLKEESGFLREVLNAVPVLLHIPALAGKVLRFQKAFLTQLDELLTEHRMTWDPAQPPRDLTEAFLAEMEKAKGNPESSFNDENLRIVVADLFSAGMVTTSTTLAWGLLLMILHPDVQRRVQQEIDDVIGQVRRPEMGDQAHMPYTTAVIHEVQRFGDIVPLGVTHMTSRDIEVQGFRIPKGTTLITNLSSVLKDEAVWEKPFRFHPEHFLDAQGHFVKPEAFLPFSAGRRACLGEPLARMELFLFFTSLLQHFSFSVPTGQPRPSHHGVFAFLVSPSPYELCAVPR
T2 sequence (P20813 whole entry): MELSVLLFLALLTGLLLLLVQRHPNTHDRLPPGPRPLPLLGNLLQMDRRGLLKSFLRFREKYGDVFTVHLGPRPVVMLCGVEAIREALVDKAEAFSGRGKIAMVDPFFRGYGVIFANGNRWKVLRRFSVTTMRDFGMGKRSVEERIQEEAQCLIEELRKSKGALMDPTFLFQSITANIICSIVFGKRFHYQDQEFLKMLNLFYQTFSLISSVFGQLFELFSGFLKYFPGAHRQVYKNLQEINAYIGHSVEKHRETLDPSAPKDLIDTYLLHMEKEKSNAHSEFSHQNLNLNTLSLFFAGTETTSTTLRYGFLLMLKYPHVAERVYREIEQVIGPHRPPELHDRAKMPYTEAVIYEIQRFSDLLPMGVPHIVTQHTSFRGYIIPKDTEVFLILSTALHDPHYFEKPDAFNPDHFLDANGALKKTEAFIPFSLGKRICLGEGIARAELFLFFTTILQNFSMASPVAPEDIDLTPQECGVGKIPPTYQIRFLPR
Cytochrome P450 2C9, sequence (P11712 whole entry): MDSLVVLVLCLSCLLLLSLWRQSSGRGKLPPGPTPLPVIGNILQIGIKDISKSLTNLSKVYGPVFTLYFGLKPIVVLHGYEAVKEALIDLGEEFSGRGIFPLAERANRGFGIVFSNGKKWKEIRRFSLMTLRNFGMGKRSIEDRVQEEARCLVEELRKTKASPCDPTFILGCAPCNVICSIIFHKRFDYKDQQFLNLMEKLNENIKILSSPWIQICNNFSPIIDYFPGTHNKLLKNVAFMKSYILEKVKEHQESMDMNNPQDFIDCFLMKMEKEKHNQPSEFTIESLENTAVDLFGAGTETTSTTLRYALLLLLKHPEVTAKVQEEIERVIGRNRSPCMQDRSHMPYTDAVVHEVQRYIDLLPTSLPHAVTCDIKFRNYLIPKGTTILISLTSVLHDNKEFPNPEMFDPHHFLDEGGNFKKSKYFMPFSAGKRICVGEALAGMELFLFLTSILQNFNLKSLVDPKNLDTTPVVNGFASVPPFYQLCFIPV
CYP2C9, sequence (P11712 whole entry): as above
Cytochrome P450 2C19, sequence (P33261 whole entry): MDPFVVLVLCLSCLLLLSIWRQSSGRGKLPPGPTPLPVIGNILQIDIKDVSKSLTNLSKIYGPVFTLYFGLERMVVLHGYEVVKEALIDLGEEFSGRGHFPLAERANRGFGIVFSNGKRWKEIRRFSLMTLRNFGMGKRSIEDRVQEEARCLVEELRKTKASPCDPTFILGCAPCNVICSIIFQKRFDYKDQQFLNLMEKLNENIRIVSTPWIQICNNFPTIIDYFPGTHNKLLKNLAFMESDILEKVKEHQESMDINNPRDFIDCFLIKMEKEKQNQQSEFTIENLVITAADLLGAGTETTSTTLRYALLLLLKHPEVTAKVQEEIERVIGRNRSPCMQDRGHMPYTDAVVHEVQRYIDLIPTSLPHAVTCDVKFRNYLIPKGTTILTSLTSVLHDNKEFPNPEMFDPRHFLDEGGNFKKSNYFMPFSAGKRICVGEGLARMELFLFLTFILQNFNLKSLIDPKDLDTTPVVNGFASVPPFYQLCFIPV
CYP2C19, sequence (P33261 whole entry): as above
CYP2C8, sequence (P10632 whole entry): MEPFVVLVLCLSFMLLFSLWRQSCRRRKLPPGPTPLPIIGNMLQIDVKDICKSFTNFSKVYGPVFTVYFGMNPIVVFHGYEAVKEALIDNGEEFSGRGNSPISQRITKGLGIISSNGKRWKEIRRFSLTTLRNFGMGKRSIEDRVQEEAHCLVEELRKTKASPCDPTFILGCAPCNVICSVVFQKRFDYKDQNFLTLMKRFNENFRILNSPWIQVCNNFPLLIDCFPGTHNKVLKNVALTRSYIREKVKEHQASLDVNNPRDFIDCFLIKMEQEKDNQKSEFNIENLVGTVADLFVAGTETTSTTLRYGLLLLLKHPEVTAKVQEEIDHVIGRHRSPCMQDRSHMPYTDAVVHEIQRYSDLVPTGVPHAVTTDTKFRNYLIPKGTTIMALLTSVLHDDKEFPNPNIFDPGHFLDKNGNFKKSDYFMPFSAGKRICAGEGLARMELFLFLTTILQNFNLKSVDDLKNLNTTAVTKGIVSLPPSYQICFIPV
Cytochrome P450 2C8, sequence (P10632 whole entry): as above
Cytochrome P450 1A1, sequence (P04798 whole entry): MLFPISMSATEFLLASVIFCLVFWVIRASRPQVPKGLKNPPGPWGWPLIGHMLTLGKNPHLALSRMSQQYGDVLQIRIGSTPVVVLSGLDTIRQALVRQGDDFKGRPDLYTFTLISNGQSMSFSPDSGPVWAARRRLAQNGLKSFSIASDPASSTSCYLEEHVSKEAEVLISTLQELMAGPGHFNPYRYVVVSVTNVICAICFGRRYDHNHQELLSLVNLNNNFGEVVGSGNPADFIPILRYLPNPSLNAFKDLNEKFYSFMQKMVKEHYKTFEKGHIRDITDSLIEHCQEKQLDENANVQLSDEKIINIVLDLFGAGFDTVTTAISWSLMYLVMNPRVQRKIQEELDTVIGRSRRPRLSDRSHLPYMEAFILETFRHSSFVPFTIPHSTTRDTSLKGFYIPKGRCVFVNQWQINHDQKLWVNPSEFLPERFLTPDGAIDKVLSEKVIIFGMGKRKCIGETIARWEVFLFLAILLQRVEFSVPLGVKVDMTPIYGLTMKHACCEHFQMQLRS
CYP1A1, sequence (P04798 whole entry): as above
CYP2D6, sequence (P10635 whole entry): as the sequence (P10635 whole entry) above
CYP2B6, sequence (P20813 whole entry): as the sequence (P20813 whole entry) above
Cytochrome P450 3A4, sequence (P08684 whole entry): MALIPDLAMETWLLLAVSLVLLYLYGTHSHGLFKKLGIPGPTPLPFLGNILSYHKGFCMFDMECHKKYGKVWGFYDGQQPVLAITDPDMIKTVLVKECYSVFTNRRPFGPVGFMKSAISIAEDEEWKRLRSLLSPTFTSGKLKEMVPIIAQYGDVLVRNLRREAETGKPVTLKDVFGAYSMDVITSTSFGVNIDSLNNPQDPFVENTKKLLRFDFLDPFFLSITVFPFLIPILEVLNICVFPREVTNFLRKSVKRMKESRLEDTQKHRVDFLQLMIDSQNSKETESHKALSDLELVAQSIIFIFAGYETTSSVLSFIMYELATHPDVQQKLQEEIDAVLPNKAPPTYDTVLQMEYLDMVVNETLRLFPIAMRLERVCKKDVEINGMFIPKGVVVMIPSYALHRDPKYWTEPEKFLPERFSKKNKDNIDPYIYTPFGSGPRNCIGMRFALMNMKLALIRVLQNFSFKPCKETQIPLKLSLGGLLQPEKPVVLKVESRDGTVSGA
CYP3A4, sequence (P08684 whole entry): as above

CCS(=O)(=O)c1ccc2oc(-c3ccc4ccccc4c3)nc2c1 [EZUTROMID]
Activity [1]: Non-Toxic | microsomal CLint [2]: 35.1 µL/min/mg | Activity [3]: Not Active | microsomal CLint [4]: 50.7 µL/min/mg | microsomal CLint [5]: 21.4 µL/min/mg | Drug metabolism [6]: Metabolite_Notdetected | Drug metabolism [7]: Metabolite_Detected | Retention_time [8]: 5.7 min | Activity [9]: Non-Toxic | half-life [10]: 1.23 h | half-life [11]: ≥ 3 h | Activity [12]: Not Active | Drug metabolism [13]: Metabolite_Detected | Drug metabolism [14]: Metabolite_Notdetected | half-life [15]: ≥ 3 h | Drug metabolism [16]: Metabolite_Detected | Activity [17]: Not Active | half-life [18]: 1.68 h | microsomal CLint [19]: 5.06 µL/min/mg | IC50 [20]: 5.4 µM | Drug metabolism [21]: Metabolite_Notdetected | Activity [22]: Non-Toxic | half-life [23]: 2.16 min | microsomal CLint [24]: 19 µL/min/mg | half-life [25]: ≥ 3 h | half-life [26]: ≥ 3 h | Drug metabolism [27]: Metabolite_Detected | Drug uptake [28]: 38 to 89% | microsomal CLint [29]: 14 µL/min/mg | solubility kinetic [30]: 1 to 2 µM (≈ 0.337 to 0.675 µg/mL) | Drug metabolism [31]: Metabolite_Notdetected | Drug metabolism [32]: Metabolite_Notdetected | Activity [33]: inactive | Drug metabolism [34]: Metabolite_Detected | Activity [35]: Non-Toxic | half-life [36]: 2.62 min | fraction unbound [37]: 0.005 | half-life [38]: ≥ 3 h | Drug metabolism [39]: Metabolite_Notdetected | Papp [40]: 9.5 ×10⁻⁶ cm/s | fraction unbound [41]: 0.01 | Drug metabolism [42]: Metabolite_Notdetected | Drug metabolism [43]: Metabolite_Detected | Drug metabolism [44]: Metabolite_Notdetected | Activity [45]: Not Active | t1/2 [46]: > 4 h | half-life [47]: ≥ 3 h | Activity [48]: Not Active | Drug metabolism [49]: Metabolite_Detected
